Structures are written as SMILES. Converted amounts (≈) assume the structure as drawn.

A short description of test [1]: Growth inhibition of human A172 cells after 6 days. The test is classed as functional, cell-based. The conditions noted are these: a 172.
Test [2] is described as follows: Cytotoxicity against human A172 cells after 6 days. The test is classed as functional, cell-based, A 172. In short, it runs like this: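 A172 glioma cells in high-glucose DMEM with 10% heat-inactivated FBS and penicillin/streptomycin, seeded at 5 × 10^3 cells/mL (1 mL/well). After 24 h, alkaloids were added from fresh 1 mg/mL DMSO stocks (final DMSO ≤0.5%; controls DMSO-matched). Total cell number counted by particle counter after 6 days. IC50 (50% inhibition vs untreated) taken from dose–response curves; mean ± SD, ≥3 independent experiments.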

Where [3] appears, read: Homo sapiens, A 172, 144 h, read-out: IC50.

In the case of `CCN1C[C@]2(COC)CC[C@H](OC)[C@]34C1[C@@](O)([C@@H](OC)[C@H]23)[C@@]1(O)C[C@H](OC)[C@H]2C[C@@H]4[C@@H]1[C@H]2OC(C)=O`, the relative cell growth in test [1] turned out to be 0.99. Usually IC50 stands for the concentration that inhibits the measured activity by half. As for `C=C1[C@H]2C[C@H]3C4N5C[C@]6(C)CCC[C@]47[C@H]([C@H]2O)C3(C[C@]5(O)[C@H]67)[C@@H]1O` [PSEUDOKOBUSINE], the relative cell growth in test [1] was determined as 0.84. For the same compound, in test [2] (setting [3]), the IC50 is greater than 5 µg/mL. Taken in the same sequence, the figures for `C=C1[C@@H](OC(C)=O)[C@]23C[C@@H]1[C@@H](O)C[C@H]2[C@@]12C4C3C[C@@H]1[C@@]1(C)CC[C@H]2OC1N4CC` [DEHYDROLUCIDUSCULINE] were 1.18 and greater than 5 µg/mL. In test [1], `C=C1[C@H]2C[C@H]3C4N5C[C@]6(C)CCC[C@]47[C@H]([C@H]2OC(=O)c2cccc(C(F)(F)F)c2)C3(CC5[C@H]67)[C@@H]1O` returned a relative cell growth of 0.6. Turning to `C=C1[C@H]2C[C@H]3C4N5C[C@]6(C)CCC[C@]47[C@H]([C@H]2OC(=O)/C=C/c2ccccc2)C3(C[C@]5(O)[C@H]67)[C@@H]1O`, the relative cell growth in test [1] turned out to be 0.49. Besides, the IC50 in test [2] (setting [3]) is 0.89 µg/mL (≈ 1.94 µM). In test [1], `CCN1C[C@]2(COC)CC[C@H](OC)[C@]34C1C([C@H](OC)[C@H]23)[C@]1(OC(C)=O)[C@H]2[C@@H](OC(=O)c3ccccc3)[C@](O)(C[C@H]24)[C@@H](OC)[C@@H]1O` [DEOXYACONITINE] gave a relative cell growth of 0.99. On the same count and under the same terms, the result for `C=C1[C@H]2C[C@H]3C4N5C[C@]6(C)CCC[C@]47[C@H]([C@H]2O)C3(C[C@]5(OC(=O)c2ccccc2)[C@H]67)[C@@H]1O` reads 0.93; that for `C=C1[C@H]2C[C@H]3C4N5C[C@]6(C)CCC[C@]47[C@H]([C@H]2O)C3(C[C@]5(OC(=O)c2cccc(C(F)(F)F)c2)[C@H]67)[C@@H]1O`, 1.04. Regarding `C=C1[C@H]2C[C@H]3C4N5C[C@]6(C)CCC[C@]47[C@H]([C@H]2OC(=O)c2ccccc2)C3(C[C@]5(OC(=O)c2ccccc2)[C@H]67)[C@@H]1O`, the relative cell growth in test [1] is 0.76. This compound yielded a half-inhibitory concentration (IC50) in test [2] (a 172) of 1.3 µg/mL (≈ 2.42 µM). In test [1], `C=C1[C@H]2C[C@H]3C4N5C[C@]6(C)CCC[C@]47[C@H]([C@H]2OC(=O)c2ccc(OC)c(OC)c2)C3(C[C@]5(O)[C@H]67)[C@@H]1O` gave a relative cell growth of 0.47. Also, the 50% inhibitory concentration (IC50) in test [2] (setting [3]) stood at 1.2 µg/mL (≈ 2.43 µM). With `C=C1[C@@H](OC(C)=O)[C@]23C[C@@H]1[C@@H](OC(C)=O)C[C@H]2[C@@]12C4C3C[C@@H]1[C@@](C)(CC[C@H]2O)CN4CC`, the relative cell growth in test [1] worked out at 1.03. For `C=C1[C@H]2C[C@H]3C4N(Cc5ccccc5)C[C@]5(C)CCC[C@]46[C@H]([C@H]2O)C3(CC(=O)[C@H]56)[C@@H]1O` (some centres not stated), the relative cell growth in test [1] was 1.01. Consider `CCN1C[C@]2(COC)[C@H](O)C[C@H](OC)[C@]34C1C([C@H](OC)[C@H]23)[C@]1(OC)[C@H]2[C@@H](OC(=O)c3ccc(OC)cc3)[C@](O)(C[C@H]24)[C@@H](OC)[C@@H]1O` [ALJESACONITINE A], for which the relative cell growth in test [1] is 0.93. `C=C1[C@@H](O)[C@]23C[C@@H]1[C@@H](OC(=O)c1ccccc1)C[C@H]2[C@@]12C4C3C[C@@H]1[C@@](C)(CC[C@H]2O)CN4CC` displayed a relative cell growth in test [1] of 0.82. Turning to `CCN1C[C@]2(C)CC[C@H](OC)[C@@]34C1[C@@]1(OCO[C@@]15C[C@H](OC)[C@H]1C[C@@H]3[C@@H]5[C@H]1O)[C@@H](O)[C@H]24` [DELPHELINE], in test [1], the relative cell growth amounted to 1.1. As for `CCN1C[C@]2(COC)CC[C@H](O)[C@]34C1[C@@](O)([C@@H](OC)[C@H]23)[C@@]1(O)C[C@H](OC)[C@H]2C[C@@H]4[C@@H]1[C@H]2OC(C)=O`, the relative cell growth in test [1] is 1.11. In the case of `C=C1[C@H]2C[C@H]3C4N5C[C@]6(C)CCC[C@]47[C@H]([C@H]2OC(=O)c2ccc([N+](=O)[O-])cc2)C3(C[C@]5(O)[C@H]67)[C@@H]1O`, the relative cell growth in test [1] came to 0.22. The IC50 in test [2] (setting [3]) came to 1.5 µg/mL (≈ 3.13 µM).

Take `COC[C@]12CN(C)C3C4[C@H](OC)[C@H]1[C@@]3([C@@H](OC)C[C@H]2O)[C@@H]1C[C@@]2(O)[C@H](OC(=O)c3ccccc3)[C@@H]1[C@]4(OC)[C@@H](O)[C@@H]2OC` [HOKBUSINE A]: the relative cell growth in test [1] worked out at 1.03.

`COC[C@]12CC[C@H]3OC1NC1[C@@]34[C@@H]3C[C@H]5[C@H](OC)[C@@H]3[C@](O)(C[C@@H]5OC)[C@]1(O)[C@@H](OC)[C@H]24` displayed a relative cell growth in test [1] of 1.14. Turning to `COC[C@@]12CC[C@H](OC)[C@]34C(C([C@H](OC)[C@H]13)[C@]1(OC(C)=O)[C@H]3[C@@H](OC(=O)c5ccccc5)[C@](O)(C[C@H]34)[C@@H](OC)[C@@H]1O)N(C)C2` [HYPACONITINE], in test [1], the relative cell growth came to 1.08. With `COC[C@]12CC[C@H]3OC1NC1[C@@]34[C@@H]3C[C@H]5[C@H](O)[C@@H]3[C@](O)(C[C@@H]5OC)[C@]1(O)[C@@H](OC)[C@H]24`, the relative cell growth in test [1] is 1.04.

With `C=C1[C@@H](O)[C@]23C[C@@H]1[C@@H](OC(=O)c1ccc(OC)c(OC)c1)C[C@H]2[C@@]12C4C3C[C@@H]1[C@@](C)(CC[C@H]2O)CN4CC`, the relative cell growth in test [1] turned out to be 0.97. Take `C=C1[C@H]2C[C@H]3C4N5C[C@]6(C)CCC[C@]47[C@H]([C@H]2O)C3(CC5[C@H]67)[C@@H]1O` [KOBUSINE]: the relative cell growth in test [1] stood at 0.76. Also, the 50% inhibitory concentration (IC50) in test [2] (setting [3]) was greater than 5 µg/mL. Taken in the same sequence, the figures for `C=C1[C@H]2C[C@H]3C4N5C[C@]6(C)CCC[C@]47[C@H]([C@H]2OC(=O)c2ccc(OC)cc2)C3(C[C@]5(O)[C@H]67)[C@@H]1O` were 0.23 and 1.3 µg/mL (≈ 2.8 µM). Consider `C=C1[C@@H](O)[C@]23C[C@@H]1[C@@H](OC(=O)c1ccc(OC)cc1)C[C@H]2[C@@]12C4C3C[C@@H]1[C@@](C)(CC[C@H]2O)CN4CC`, for which the relative cell growth in test [1] came to 0.84. Still for that read-out and setting: with `CCN1C[C@]2(COC)CC[C@H](OC)[C@]34C1C([C@H](OC)[C@H]23)[C@]1(OC(C)=O)[C@H]2[C@@H](OC(=O)c3ccc(OC)cc3)[C@](O)(C[C@H]24)[C@@H](OC)[C@@H]1O` [DEOXYJESACONITINE] the figure was 0.97; with `C=C1[C@H]2C[C@H]3C4N5C[C@]6(C)CCC[C@]47[C@H]([C@H]2O)C3(C[C@]5(OC(=O)c2ccc(OC)cc2)[C@H]67)[C@@H]1O`, 0.99; with `COC[C@]12CC[C@H](O)[C@]34C(NC1)[C@@](O)([C@@H](OC)[C@H]23)[C@@]1(O)C[C@H](OC)[C@H]2C[C@@H]4[C@@H]1[C@H]2O`, 0.9. Same read-out and setting: the result for `C=C1[C@H]2C[C@H]3C4N5C[C@]6(C)CCC[C@]47[C@H]([C@H]2OC(=O)c2cccc(C(F)(F)F)c2)C3(C[C@]5(O)[C@H]67)[C@@H]1O` reads 0.58; that for `C=C1[C@H]2C[C@H]3C4N5C[C@]6(C)CCC[C@]47[C@H]([C@H]2O)C3(C[C@]5(OC(=O)/C=C/c2ccccc2)[C@H]67)[C@@H]1O`, 0.97. `C=C1[C@H]2C[C@H]3C4N5C[C@]6(C)CCC[C@]47[C@H]([C@H]2O)C3(C[C@]5(O)[C@H]67)[C@@H]1OC(=O)c1ccc(OC)c(OC)c1` displayed a relative cell growth in test [1] of 0.97. For the same compound, the IC50 in test [2] (setting [3]) worked out at 2.9 µg/mL (≈ 5.88 µM). In turn, `C=C1[C@@H](OC(C)=O)[C@]23C[C@@H]1[C@@H](OC(C)=O)C[C@H]2[C@@]12C4C3C[C@@H]1[C@@](C)(CC[C@H]2OC(C)=O)CN4CC` yielded a relative cell growth in test [1] of 1.02. Moreover, the IC50 in test [2] (setting [3]) was greater than 5 µg/mL.

In turn, `COC[C@]12CC[C@H](O)[C@]34C(NC1)[C@@](O)([C@@H](OC)[C@H]23)[C@@]1(O)C[C@H](OC)[C@H]2C[C@@H]4[C@@H]1[C@H]2OC` registered a relative cell growth in test [1] of 0.93. Consider `CC(=O)O[C@H]1C[C@H]2C3C4C[C@@H]5[C@@]6(C)CC[C@H](OC(C)=O)[C@@]5(C4N(C)C6)[C@@H]3[C@H]1[C@@]1(CO1)[C@H]2O` (some centres not stated) [YESOXINE], for which, in test [1], the relative cell growth amounted to 1.01. For the same compound, in test [2] (setting [3]), the IC50 is greater than 5 µg/mL. On the same counts, the results for `C=C1[C@H]2C[C@H]3C4N5C[C@]6(C)CCC[C@]47[C@H]([C@H]2O)C3(C[C@]5(OC(=O)c2ccc(OC)c(OC)c2)[C@H]67)[C@@H]1O` are 0.84 and 3.7 µg/mL (≈ 7.5 µM). The compound `C=C1[C@@H](O)[C@]23C[C@@H]1[C@@H](OC(C)=O)C[C@H]2[C@@]12C4C3C[C@@H]1[C@@](C)(CC[C@H]2O)CN4CC` gave a relative cell growth in test [1] of 0.66. Moreover, the IC50 in test [2] (setting [3]) was found to be 5.6 µg/mL (≈ 13.9 µM). `C=C1[C@H]2C[C@H]3C4N5C[C@]6(C)CCC[C@]47[C@H]([C@H]2O)C3(C[C@]5(OC(=O)c2ccc([N+](=O)[O-])cc2)[C@H]67)[C@@H]1O` yielded a relative cell growth in test [1] of 0.96. `C=C1[C@H]2C[C@H]3C4N(Cc5ccccc5)C[C@]5(C)CCC[C@]46[C@H]([C@H]2O)C3(CC(=O)[C@H]56)[C@@H]1OCc1ccccc1` (some centres not stated) yielded a relative cell growth in test [1] of 1.04. In addition, the IC50 in test [2] (setting [3]) was greater than 5 µg/mL.

Source of the values: ChEMBL document CHEMBL1141436, “Inhibitory effects of diterpenoid alkaloids on the growth of A172 human malignant cells” (J Nat Prod, 2007).
